Published values gathered from unrelated publications.
Effect on: cell growth or viability

CC[C@H](C)C(=O)O[C@H]1C[C@@H](C)C=C2C=C[C@H](C)[C@H](CC[C@@H]3C[C@@H](O)CC(=O)O3)[C@H]21 gave an IC50 of 0.08 µM (SW-620; SRB; 72 h).
For CC(C)(C)CC(C)(C)Nc1c(-c2ccccc2)nc2ncccn12, the viability was 44.9% (MCF7; MTT; 25 µM, 48 h).
For CSc1ccc(OCc2ncc([N+](=O)[O-])n2C)cc1, the CC50 was > 62.5 µM (THP-1; MTT; 72 h).
With C/C(=C\C(=O)OCCCCCCCCC(=O)O)C[C@@H]1OC[C@H](C[C@@H]2O[C@H]2[C@@H](C)[C@H](C)O)[C@@H](O)[C@H]1O the CC50 was > 100 µM (TZM-bl).
With Cc1cccc2nc(-c3ccc([N+](=O)[O-])o3)[nH]c12 the CC50 was 1.7 µM (HEp-2; resazurin; 72 h).
CC(=O)OC1c2c(ccc3ccc(=O)oc23)OC(C)(C)C1OC(=O)C(C)(O)C(C)O (stereo not drawn) has an IC50 of 6.1 µM (MCF7; WST-1).
For C=C1C(=O)O[C@H]2[C@H]1CC/C(C)=C/CC[C@@]1(C)O[C@@H]21, the IC50 was 8.89 µM (THP-1; ATP luminescence; 17 h).
The IC50 of C=C(C)[C@H](CC=C(C)C)Cc1c(O)cc(O)c2c1O[C@H](c1ccc(O)cc1O)CC2=O is reported as 19.2 µM (MCF7; MTT; 48 h).
CC1(C)CC[C@]2(C)CC[C@]3(C)[C@H]4CC=C5[C@@H](CC[C@H](O)C5(C)C)[C@]4(C)CC[C@@]3(C)[C@@H]2C1 has an IC50 of 48.1 µM (HEp-2; WST-1).
For C=C(C)[C@@H]1CC[C@]2(C(=O)O)CC[C@]3(C)[C@H](CC[C@@H]4[C@@]5(C)CC[C@H](O)C(C)(C)[C@@H]5CC[C@]43C)[C@@H]12, the IC50 was 36 µM (WS1; 48 h).
C=C(C)C(CC=C(C)C)Cc1c(O)cc(OC)c2c1O[C@H](c1ccc(O)cc1O)CC2=O (single isomer, unassigned; (-)) gave an IC50 of 23.2 µM (MCF7; MTT).
The IC50 of CC(=O)O[C@@H]1c2c(ccc3ccc(=O)oc23)OC(C)(C)[C@@H]1OC(=O)C1(C)OC1C (stereo partly drawn) is reported as 25.1 µM (MCF7; WST-1).
O=[N+]([O-])c1ccc(-c2nc3cccc(O)c3[nH]2)o1 has a CC50 of 31.6 µM (HEp-2; resazurin; 72 h).
For Cc1cn([C@H]2C[C@H](N=[N+]=[N-])[C@@H](CO)O2)c(=O)[nH]c1=O, the CC50 was > 200 µg/mL (TZM-bl; MTT; 48 h).
OC[C@@H]1[C@@H](O)[C@H](O)[C@@H](O)CN1CC/C=C/CCOc1cc(F)ccc1F has a CC50 of > 500 µM (MDBK; MTT).
